Reference: ChEMBL document CHEMBL1133408, “5-Arylamino-2-methyl-4,7-dioxobenzothiazoles as inhibitors of cyclin-dependent kinase 4 and cytotoxic agents” (Bioorg Med Chem Lett, 2000)
Converted amounts (≈) assume the structure as drawn.

Tests used:
A549 = test: Inhibition of A549 cancer cell proliferation; type: functional, cell-based; conditions: Homo sapiens
In short: (§1)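 Cytotoxicity measured by sulforhodamine B (SRB) assay following NCI protocols. Human tumour cell lines: A 549 (non-small cell lung, from NCI), Col 1 (human colon carcinoma, from University of Illinois at Chicago surgical oncology), HL-60 (myeloid leukaemia, from ATCC) and HepG2 (hepatocarcinoma, from ATCC).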

[1] = target: Cyclin-dependent kinase 2 (Homo sapiens, UniProt P24941); test: Inhibition of Cyclin-dependent kinase 2 (CDK2/cyclin A)
COLO1 = test: Inhibition of Col1 cancer cell proliferation; type: functional, cell-based, Homo sapiens; in short: as §1
[2] = target: Cyclin-dependent kinase 4 (Homo sapiens, UniProt P11802); test: Inhibition of Cyclin-dependent kinase 4 (CDK4/cyclin Dl)
HL-60 = test: Inhibition of HL60 cancer cell proliferation; type: functional, cell-based, Homo sapiens; in short: as §1
HepG2 = test: Inhibition of HepG2 cancer cell proliferation; type: functional, cell-based; conditions: Homo sapiens; in short: as §1
[3] = Homo sapiens, COLO1, read-out: IC50
[4] = Homo sapiens, HL-60, read-out: IC50

Sequence of Cyclin-dependent kinase 4 (P11802 whole entry): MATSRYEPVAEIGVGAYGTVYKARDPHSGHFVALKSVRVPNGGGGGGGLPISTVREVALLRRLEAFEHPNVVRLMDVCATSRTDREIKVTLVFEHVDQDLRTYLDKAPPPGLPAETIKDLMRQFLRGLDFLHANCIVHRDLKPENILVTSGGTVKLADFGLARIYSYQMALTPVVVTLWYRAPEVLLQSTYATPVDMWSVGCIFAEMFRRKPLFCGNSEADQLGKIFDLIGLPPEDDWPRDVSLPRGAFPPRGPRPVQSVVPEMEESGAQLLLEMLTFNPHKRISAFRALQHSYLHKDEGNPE

| Compound | IC50 (A549) | IC50 [1] | IC50 (COLO1; [3]) | IC50 [2] | IC50 (HL-60; [4]) | IC50 (HepG2) | IC50 (COLO1; colo1) | IC50 (HL-60; hl-60) |
| --- | --- | --- | --- | --- | --- | --- | --- | --- |
| Cc1nc2c(s1)C(=O)C=C(Nc1ccc(Br)cc1)C2=O | 3.6 µg/mL (≈ 10.3 µM) | > 200 µM | 6.57 µg/mL (≈ 18.8 µM) | 6.7 µM | 0.28 µg/mL (≈ 0.802 µM) | 2.78 µg/mL (≈ 7.96 µM) | – | – |
| Cc1nc2c(s1)C(=O)C=C(Nc1ccc(I)cc1)C2=O | 2.08 µg/mL (≈ 5.25 µM) | > 200 µM | 2.08 µg/mL (≈ 5.25 µM) | 3 µM | 0.24 µg/mL (≈ 0.606 µM) | 1.95 µg/mL (≈ 4.92 µM) | – | – |
| COc1ccc(NC2=CC(=O)c3sc(C)nc3C2=O)cc1 | 1.65 µg/mL (≈ 5.49 µM) | > 200 µM | 2.01 µg/mL (≈ 6.69 µM) | 5.6 µM | 0.27 µg/mL (≈ 0.899 µM) | 1.39 µg/mL (≈ 4.63 µM) | – | – |
| Cc1ccc(NC2=CC(=O)c3sc(C)nc3C2=O)cc1 | 0.61 µg/mL (≈ 2.15 µM) | > 200 µM | 1.08 µg/mL (≈ 3.8 µM) | 6 µM | 0.3 µg/mL (≈ 1.06 µM) | – | – | – |
| Cc1nc2c(s1)C(=O)C=C(Nc1ccc(Cl)cc1)C2=O | 3.6 µg/mL (≈ 11.8 µM) | > 200 µM | 20 µg/mL (≈ 65.6 µM) | 7 µM | 0.33 µg/mL (≈ 1.08 µM) | 3.23 µg/mL (≈ 10.6 µM) | – | – |
| CISPLATIN | – | – | – | – | – | – | 1.38 µg/mL | 0.7 µg/mL |

Further lines, results first:

| IC50 (A549) | IC50 [1] | IC50 (COLO1; [3]) | IC50 [2] | IC50 (HL-60; [4]) | IC50 (HepG2) | IC50 (COLO1; colo1) | IC50 (HL-60; hl-60) | Compound |
| --- | --- | --- | --- | --- | --- | --- | --- | --- |
| 0.7 µg/mL (≈ 2.44 µM) | > 200 µM | 1.85 µg/mL (≈ 6.46 µM) | 6.7 µM | 0.26 µg/mL (≈ 0.908 µM) | 1.36 µg/mL (≈ 4.75 µM) | – | – | Cc1nc2c(s1)C(=O)C=C(Nc1ccc(O)cc1)C2=O |
| 0.64 µg/mL (≈ 2.37 µM) | > 200 µM | 1.93 µg/mL (≈ 7.14 µM) | 6 µM | 0.28 µg/mL (≈ 1.04 µM) | 1.3 µg/mL (≈ 4.81 µM) | – | – | Cc1nc2c(s1)C(=O)C=C(Nc1ccccc1)C2=O |
| 1.69 µg/mL (≈ 5.86 µM) | > 200 µM | 1.94 µg/mL (≈ 6.73 µM) | 6.3 µM | 0.23 µg/mL (≈ 0.798 µM) | 1.51 µg/mL (≈ 5.24 µM) | – | – | Cc1nc2c(s1)C(=O)C=C(Nc1ccc(F)cc1)C2=O |
| 1.76 µg/mL (≈ 5.6 µM) | > 200 µM | 2.09 µg/mL (≈ 6.65 µM) | 20 µM | 0.29 µg/mL (≈ 0.922 µM) | 1.53 µg/mL (≈ 4.87 µM) | – | – | CCOc1ccc(NC2=CC(=O)c3sc(C)nc3C2=O)cc1 |
| 57 µg/mL (≈ 191 µM) | – | 87 µg/mL (≈ 292 µM) | – | 50 µg/mL (≈ 168 µM) | – | – | – | Cn1cnc2c(NCc3ccccc3)nc(NCCO)nc21 [OLOMOUCINE] |
